One block for each compound: values may come before it.
Key:
[1] = Tmax in ICR mouse at 50 mg/kg, po by LC-MS/MS analysis; type: ADME, organism-based; settings: in vivo
How it was run: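 Male ICR mice, 7~8 weeks, 30 ± 5 g, given a single oral dose of 50 mg/kg (n = 4). Carotid-artery blood was sampled at 0, 0.25, 0.5, 1, 2, 4, 6 and 8 h. Plasma was protein-precipitated with acetonitrile containing internal standard and quantified by LC-MS/MS on a C18 gradient. Parameters came from non-compartmental analysis and are reported as mean ± SD.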

[2] = Terminal half-life in ICR mouse at 50 mg/kg, po by LC-MS/MS analysis; type: ADME, organism-based; settings: in vivo, read-out: beta t1/2 (converted)
How it was run: (§1)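 Male ICR mice, 7~8 weeks, 30 ± 5 g; single dose 5 mg/kg IV (n = 5) or 50 mg/kg oral (n = 4). Plasma protein-precipitated with acetonitrile containing internal standard, then LC-MS/MS. Non-compartmental analysis; AUClast by trapezoidal rule. Mean ± SD.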

[3] = Cmax in ICR mouse at 5 mg/kg, iv by LC-MS/MS analysis; type: ADME, organism-based; set-up: dose 5 mg/kg, route intravenous; settings: in vivo; how it was run: as §1
[4] = Cmax in ICR mouse at 50 mg/kg, po by LC-MS/MS analysis; type: ADME, organism-based; set-up: dose 50 mg/kg, route oral; settings: in vivo; how it was run: as §1
CYP3A4 = CYP3A4 (Homo sapiens, UniProt P08684); assay: Inhibition of CYP3A4 in human liver microsomes assessed as remaining activity at 10 uM using midazolam as substrate preincubated for 5 mins followed by addition of NADPH generating system measured after 15 mins by LC-MS analysis; type: ADME; settings: probe midazolam, read-out: Activity
How it was run: (§2)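 Human liver microsomes 0.25 mg/ml in 0.1 M phosphate, pH 7.4, with a probe cocktail: phenacetin 50 μM, diclofenac 10 μM, S-mephenytoin 100 μM, dextromethorphan 5 μM, midazolam 2.5 μM. Test compound at 10 μM versus 0 μM control. 5 min at 37 °C, then NADPH-generating system for 15 min. Acetonitrile quench; metabolites measured by LC/MS as % remaining activity.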

[5] = MRT in ICR mouse at 5 mg/kg, iv by LC-MS/MS analysis; type: ADME, organism-based; settings: in vivo; how it was run: as §1
[6] = Stability in human liver microsomes assessed as drug recovery at 1 uM preincubated for 5 mins followed by addition of NADPH generation system and measured after 30 mins by LC-MS analysis; type: ADME, microsome; settings: read-out: Drug recovery
How it was run: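 Human liver microsomes 0.5 mg/ml in 0.1 M phosphate, pH 7.4, with 1 μM compound. Preincubated 5 min at 37 °C, then NADPH-generating system added for 30 min at 37 °C. Acetonitrile with internal standard added to stop the reaction, centrifuged, and supernatant analysed by LC/MS as % remaining.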

Mus musculus = assay: Toxicity in ICR mouse assessed as mortality at 50 mg/kg, po; type: organism-based; settings: in vivo
How it was run: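 Observed in male ICR mice (7~8 weeks, 30 ± 5 g; n = 4) during a pharmacokinetic study after a single oral dose. Mice were held at 23 ± 3° and about 55% ± 10% humidity with standard feed and tap water. Blood was drawn via carotid artery from 0.25 to 8 h after dosing.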

CYP1A2 = target: T1, CYP1A2 (Homo sapiens, UniProt P05177); assay: Inhibition of CYP1A2 in human liver microsomes assessed as remaining activity at 10 uM using phenacetin as substrate preincubated for 5 mins followed by addition of NADPH generating system measured after 15 mins by LC-MS analysis; type: ADME; settings: probe phenacetin, read-out: Activity; how it was run: as §2
T1 sequence (P05177 whole entry): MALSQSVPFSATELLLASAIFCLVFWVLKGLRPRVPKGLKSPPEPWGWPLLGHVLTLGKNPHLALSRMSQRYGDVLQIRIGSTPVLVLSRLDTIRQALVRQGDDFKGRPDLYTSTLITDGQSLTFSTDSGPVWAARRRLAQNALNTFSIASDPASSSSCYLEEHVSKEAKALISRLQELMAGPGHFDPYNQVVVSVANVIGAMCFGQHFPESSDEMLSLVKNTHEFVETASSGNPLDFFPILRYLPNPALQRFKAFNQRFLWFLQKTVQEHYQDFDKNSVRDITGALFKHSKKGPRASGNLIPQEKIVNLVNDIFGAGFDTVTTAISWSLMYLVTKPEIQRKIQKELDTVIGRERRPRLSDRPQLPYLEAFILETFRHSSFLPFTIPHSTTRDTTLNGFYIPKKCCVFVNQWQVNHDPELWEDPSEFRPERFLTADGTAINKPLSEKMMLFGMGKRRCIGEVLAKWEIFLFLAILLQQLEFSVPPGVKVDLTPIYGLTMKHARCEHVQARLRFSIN

[7] = AUClast in ICR mouse at 50 mg/kg, po by LC-MS/MS analysis; type: ADME, organism-based; set-up: dose 50 mg/kg, route oral, time 0 - last; settings: in vivo; how it was run: as §1
[8] = Clearance in ICR mouse at 5 mg/kg, iv by LC-MS/MS analysis; type: ADME, organism-based; settings: in vivo; how it was run: as §1
[9] = Apparent volume of distribution at steady state in ICR mouse at 5 mg/kg, iv by LC-MS/MS analysis; type: ADME, organism-based; settings: in vivo, read-out: Vdss; how it was run: as §1
Homo sapiens [10] = organism: Homo sapiens; assay: Selectivity index, ratio of Ki for human 5-HT3 receptor to Ki for human 5-HT7 receptor
How it was run: (§3)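 Selectivity index taken as Ki at the other 5-HT receptor subtype divided by Ki at 5-HT7R, each from [3H]LSD membrane binding run by the NIMH PDSP. Ki values are means of at least three experiments in triplicate.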

Homo sapiens [11] = organism: Homo sapiens; assay: Selectivity index, ratio of Ki for human 5-HT1A receptor to Ki for human 5-HT7 receptor; how it was run: as §3
[12] = target: 5-hydroxytryptamine receptor 7 (Homo sapiens, UniProt P34969); assay: Displacement of [3H]LSD from human 5-HT7 receptor expressed in HEK cell membranes after 1.5 hrs by microbeta scintillation counting method
Sequence of 5-hydroxytryptamine receptor 7 (P34969 whole entry): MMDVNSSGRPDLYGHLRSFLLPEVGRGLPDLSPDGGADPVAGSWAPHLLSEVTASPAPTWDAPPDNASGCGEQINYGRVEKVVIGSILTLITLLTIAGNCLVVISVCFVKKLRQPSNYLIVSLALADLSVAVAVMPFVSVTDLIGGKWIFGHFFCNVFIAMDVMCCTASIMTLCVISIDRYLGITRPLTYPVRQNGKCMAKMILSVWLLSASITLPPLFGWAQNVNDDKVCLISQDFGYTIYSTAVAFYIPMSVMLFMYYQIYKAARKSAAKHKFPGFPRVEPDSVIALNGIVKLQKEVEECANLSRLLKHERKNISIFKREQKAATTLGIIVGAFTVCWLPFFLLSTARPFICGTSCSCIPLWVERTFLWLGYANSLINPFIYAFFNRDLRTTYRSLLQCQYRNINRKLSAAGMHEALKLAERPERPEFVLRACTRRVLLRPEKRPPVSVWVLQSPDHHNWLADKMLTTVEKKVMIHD

Sequence of CYP3A4 (P08684 whole entry): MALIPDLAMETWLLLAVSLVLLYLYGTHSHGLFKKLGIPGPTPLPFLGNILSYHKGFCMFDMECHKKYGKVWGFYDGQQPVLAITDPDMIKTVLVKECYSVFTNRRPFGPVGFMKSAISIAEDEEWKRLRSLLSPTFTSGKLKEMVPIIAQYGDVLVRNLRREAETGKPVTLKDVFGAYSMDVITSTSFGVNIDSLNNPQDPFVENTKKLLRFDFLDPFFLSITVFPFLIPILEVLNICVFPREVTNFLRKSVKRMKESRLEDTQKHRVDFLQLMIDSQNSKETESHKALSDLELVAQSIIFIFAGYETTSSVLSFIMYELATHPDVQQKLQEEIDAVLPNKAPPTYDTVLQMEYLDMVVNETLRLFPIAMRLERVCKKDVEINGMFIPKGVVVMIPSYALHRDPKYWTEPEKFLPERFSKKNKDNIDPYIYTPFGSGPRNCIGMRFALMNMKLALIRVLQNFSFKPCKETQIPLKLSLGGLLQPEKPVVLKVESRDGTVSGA

Compound: Clc1ccc(-c2n[nH]c3c2CCNCC3)cc1
Tmax [1]: 1.37 h
half-life [2]: 2.77 h
Cmax [3]: 2200 ng/mL
Cmax [4]: 11800 ng/mL
activity at 0.25 h, 10 µM (CYP3A4): 95.4%
MRT [5]: 2.5 h
remaining at 0.5 h, 1 µM [6]: 82.4%
Activity (Mus musculus): Non-Toxic
activity at 0.25 h, 10 µM (CYP1A2): 86%
AUC(0-t) [7]: 53700 ng·h/mL
clearance [8]: 16 mL/min/kg
Vd [9]: 2.47 L/kg

Ratio Ki (Homo sapiens [10]): 26.3
Compound: Cc1ccc(-c2noc3c2CCNCC3)cc1

Ratio Ki (Homo sapiens [11]): 18
Ki [12]: 104 nM
Compound: Fc1ccc(-c2n[nH]c3c2CCNCC3)cc1

— ChEMBL document CHEMBL4196105, “Discovery of β-Arrestin Biased Ligands of 5-HT7R” (J Med Chem, 2018)
